Consider one molecule from ChEMBL document CHEMBL4732101, “Novel quinolone-based potent and selective HDAC6 inhibitors: Synthesis, molecular modeling studies and biological investigation” (Eur J Med Chem, 2021).

As a reminder, the pIC50 is the negative decadic logarithm of the IC50, by convention in mol/L.

Series [1] can be described thus: Stability of compound in pH 3 buffer assessed as parent compound remaining at 250 uM measured after 24 hrs by HPLC/UV/DAD method. The class given is physicochemical. The conditions noted are these: read-out: Stabilty. The method in brief:
(§1)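 10 mM DMSO stock diluted to 250 µM (2.5% DMSO) in 50 mM acetic acid, pH 3.0, and shaken 24 h at 25 °C. For solubility, samples filtered, diluted 1:2, quantified by HPLC-UV at 254 nm against a standard. For stability, percent remaining taken as the 24 h peak area over the T0 peak area. Triplicate analyses averaged.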

Series [2] relates to HCT-116. Kind of series: Induction of apoptosis in human HCT-116 cells assessed as increase in PARP cleavage at 10 uM measured after 24 hrs by Western blot analysis. The class given is functional, cell-based. The method in brief: (§2)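 HCT-116 or U937 cells treated at 10 µM for 12 and 24 h. […] Western blot used 40 µg total protein or 5 µg acid-extracted histone. Blots probed for cleaved PARP, acetylated tubulin, H3K9/14ac and Hsp90(AcLys294), normalized to GAPDH or H4. Compared with control cells by one-way ANOVA and Dunnett's test.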
In general terms: Immunoblotting shows a protein as a band on a membrane.

The subject of series [3] is NIH3T3. Kind of series: Cytotoxicity against mouse NIH/3T3 cells assessed as reduction in cell viability after 24 hrs by neutral red uptake assay. The class given is cell-based. The conditions noted are these: NIH3T3, 24 h. The method in brief:
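NIH3T3 fibroblasts seeded at 5 x 10^4 per well and cultured 24 h at 37 °C, 5% CO2. DMSO-solubilized samples added at 8 to 160 µM for 24 h; medium as negative control. Neutral Red medium applied 3 h, dye desorbed in acetic acid/ethanol, absorbance read at 540 nm. Three experiments, six replicates per concentration; viability normalized to % control.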

A short description of series [4]: Mutagenicity in Salmonella typhimurium TA98 at 5 to 230 uM measured after 90 mins in presence of rat liver S9 fraction by Ames test. The class given is toxicity, subcellular. The following applies: salmonella enterica subsp. enterica serovar typhimurium, s9, 1.5 h, dose 5-230 µM. A general note: The Ames test detects mutagens through reverse mutation in bacteria.

Series [5] is described as follows: Inhibition of HDAC1/2/3/8 in human U-937 cells assessed as increase in H3K9/14 acetylation at 10 uM measured after 12 to 24 hrs by Western blot analysis. It is filed as cell-based. The conditions noted are these: u-937, 10 µM, time 12-24 hrs. The method in brief:
as §2

Series [6] in a line: Solubility of compound in pH 3 buffer at 250 uM measured after 24 hrs by HPLC/UV/DAD method. The following applies: pH 3, 24 h. The class given is physicochemical. The method in brief: as §1
For series [7], the system named is HCT-116. Description: Cytotoxicity against human HCT-116 cells assessed as reduction in cell viability measured after 48 hrs by MTT assay. The class given is functional, cell-based. The following applies: HCT-116, 48 h. The method in brief: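 HCT-116 cells grown in DMEM with 10% FBS, 2 mM L-glutamine and antibiotics. 2.5×10^4 cells/well treated in triplicate at 50, 25, 10, 5 and 1 µM for 12, 24 or 48 h. Then MTT 0.5 mg/ml for 3 h, supernatant removed, formazan dissolved in isopropanol, absorbance read at 570 nm. IC50 derived from the concentration series.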
A general note: Tetrazolium assays rely on reduction of a dye to a coloured formazan, in cell work by metabolically active cells.

Series [8] can be described thus: Mutagenicity in Salmonella typhimurium TA100 at 5 to 230 uM measured after 90 mins in absence of rat liver S9 fraction by Ames test. The class given is toxicity. The following applies: salmonella enterica subsp. enterica serovar typhimurium, s9, 1.5 h, dose 5-230 µM.
The target of series [9] is T1, Protein deacetylase HDAC6 (Homo sapiens) (UniProt Q9UBN7).
T1 sequence (whole entry): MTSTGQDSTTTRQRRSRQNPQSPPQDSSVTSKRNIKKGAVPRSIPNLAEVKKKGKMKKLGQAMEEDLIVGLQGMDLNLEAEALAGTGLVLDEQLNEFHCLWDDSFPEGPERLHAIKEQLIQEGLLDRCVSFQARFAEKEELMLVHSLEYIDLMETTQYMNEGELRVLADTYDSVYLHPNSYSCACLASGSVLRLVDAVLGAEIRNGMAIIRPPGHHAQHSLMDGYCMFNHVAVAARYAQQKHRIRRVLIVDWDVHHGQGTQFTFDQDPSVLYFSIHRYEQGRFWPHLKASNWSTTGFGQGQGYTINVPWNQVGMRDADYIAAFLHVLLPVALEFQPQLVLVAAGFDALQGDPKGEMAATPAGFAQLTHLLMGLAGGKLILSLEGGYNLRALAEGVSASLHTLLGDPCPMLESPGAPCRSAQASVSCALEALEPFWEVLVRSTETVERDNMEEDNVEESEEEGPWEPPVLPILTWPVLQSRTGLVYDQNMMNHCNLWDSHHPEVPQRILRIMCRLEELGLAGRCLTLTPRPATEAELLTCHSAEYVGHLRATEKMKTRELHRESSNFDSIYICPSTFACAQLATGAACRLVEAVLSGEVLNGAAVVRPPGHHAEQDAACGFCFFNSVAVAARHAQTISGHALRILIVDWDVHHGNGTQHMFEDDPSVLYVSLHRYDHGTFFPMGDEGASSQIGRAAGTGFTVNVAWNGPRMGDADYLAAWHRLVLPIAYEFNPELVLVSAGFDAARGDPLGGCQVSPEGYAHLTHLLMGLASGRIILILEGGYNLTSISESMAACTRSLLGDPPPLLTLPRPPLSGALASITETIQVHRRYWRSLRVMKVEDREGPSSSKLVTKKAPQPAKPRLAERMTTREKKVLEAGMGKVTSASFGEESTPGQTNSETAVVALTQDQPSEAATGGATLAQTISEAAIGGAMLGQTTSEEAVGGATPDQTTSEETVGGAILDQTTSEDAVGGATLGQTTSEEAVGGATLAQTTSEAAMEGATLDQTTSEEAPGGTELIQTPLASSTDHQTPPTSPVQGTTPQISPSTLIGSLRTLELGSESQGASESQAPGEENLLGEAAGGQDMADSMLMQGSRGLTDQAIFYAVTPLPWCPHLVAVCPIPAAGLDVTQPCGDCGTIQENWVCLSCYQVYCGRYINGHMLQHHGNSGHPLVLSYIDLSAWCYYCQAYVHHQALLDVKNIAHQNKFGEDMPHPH
Description: Inhibition of HDAC6 in human HCT-116 cells assessed as increase in alpha-tubulin acetylation at 10 uM measured after 12 to 24 hrs by Western blot analysis relative to control. It is filed as cell-based. The conditions noted are these: time 12-24 hrs. The method in brief:
as §2

In series [10] the target is T1, Protein deacetylase HDAC6 (Homo sapiens). Description: Inhibition of HDAC6 in human U-937 cells assessed as increase in Hsp90(AcLys294) acetylation at 10 uM measured after 12 to 24 hrs by Western blot analysis. The conditions noted are these: time 12-24 hrs. The class given is cell-based. The method in brief:
as §2

Series [11] shares this target. Kind of series: Inhibition of HDAC6 in human HCT-116 cells assessed as increase in Hsp90(AcLys294) acetylation at 10 uM measured after 12 to 24 hrs by Western blot analysis. It is filed as cell-based. The following applies: time 12-24 hrs. The method in brief: as §2
Series [12] in a line: Mutagenicity in Salmonella typhimurium TA98 at 5 to 230 uM measured after 90 mins in absence of rat liver S9 fraction by Ames test. The conditions noted are these: salmonella enterica subsp. enterica serovar typhimurium, 1.5 h, dose 5-230 µM. The class given is toxicity.
Series [13] can be described thus: Mutagenicity in Salmonella typhimurium TA100 at 5 to 230 uM measured after 90 mins in presence of rat liver S9 fraction by Ames test. The class given is toxicity, subcellular. The conditions noted are these: salmonella enterica subsp. enterica serovar typhimurium, s9, 1.5 h, dose 5-230 µM.
In series [14] the test system is U-937. Description: Induction of apoptosis in human U-937 cells assessed as increase in PARP cleavage at 10 uM measured after 24 hrs by Western blot analysis. It is filed as functional, cell-based. The method in brief:
as §2

pIC50: −log10 of the molar value. Active and inactive are the calls of the source. The rule behind the calls is not given here. Bounds are passed on as bounds.

`CCN(CC)Cc1ccc(Cn2c(=O)c(OCc3ccc(C(=O)NO)cc3)c(-c3cccnc3)c3ccccc32)cc1`: in series [1], the remaining at 24 h, 250 µM is above 95%. Moreover, the outcome in series [2] and in series [14] was Active. Besides, the pIC50 in series [3] is 4.05; in series [7], 5.08. For the same molecule, the Activity entry in [4], in series [8], in series [12] and in series [13] was “Non-Toxic” each time. For the same molecule, the “inhibition (INH)” value in series [5] is recorded as “Active”. Further, the solubility result in [6] is recorded as “Soluble”. Moreover, the fold change (FC) in [9] was above 9. Further, the inhibition result in series [10] is “inactive”. In series [11], the inhibition entry is “Active”.
